Compound activity deposited in PubChem BioAssay by Broad Institute.
C2C12 statin: suppressors of statin myotoxicity in C2C12 myotubes, primary screen, cell-based, single point, plate reader; C2C12 myotubes + simvastatin, ATP luminescence, 48 h; scaled: DMSO 0, geranylgeraniol control 100; actives 0.78% (n = 330,000); rescue of ATP level, % at 7.49 µM;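 active = mean ATP rescue above about 67%, or every replicate alone reaching that limit, limit read from the data, passing the limit was not always enough; inconclusive = no clear call, values can overlap the other calls; inactive = mean under the limit and some replicate under it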;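 note: myotubes were challenged with 10 µM simvastatin during compound exposure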
FGF22 binding: binders of human FGF22 protein, primary screen, FGF22 synaptogenesis inhibitor project, biophysical, thermal shift, single point. Fibroblast growth factor 22 (Homo sapiens), Q9HCT0. recombinant FGF22 thermal shift, SYPRO orange fluorescence; percent of sucrose octasulfate shift, DMSO zero. activity (Tm shift, normalised), % at 9.99 µM. actives 1.5% (n = 340,000). AID 651658, 2012;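 active = mean Tm shift, scaled 0 neutral to 100 positive control, at about 1.3% or above, every replicate too, limit read from the data; inconclusive = no clear call, values can overlap the other calls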
Target sequence (Q9HCT0 whole entry, looked up): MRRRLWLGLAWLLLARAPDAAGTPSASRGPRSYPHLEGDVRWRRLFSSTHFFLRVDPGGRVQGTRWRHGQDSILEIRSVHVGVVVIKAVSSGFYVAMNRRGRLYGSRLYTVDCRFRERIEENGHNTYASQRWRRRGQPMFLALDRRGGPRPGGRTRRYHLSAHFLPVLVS
E-sel inducer: E-selectin induction in HUVECs, primary screen, imaging, HUVEC, immunofluorescence imaging, single point. P16581. normalized: neutral wells 0, TNF-alpha wells 100. activation, % at 7.58 µM. actives 0.37% (n = 260,000). AID 686992, 2013;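 active = mean E-selectin-positive cell signal at least 10% of the positive control, reached in at least 60% of replicates, without over 20% cell loss; inconclusive = no rule given, readout overlaps actives, possibly toxicity-flagged; inactive = the rest, including those meeting only one limit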
Target sequence (P16581 whole entry, looked up): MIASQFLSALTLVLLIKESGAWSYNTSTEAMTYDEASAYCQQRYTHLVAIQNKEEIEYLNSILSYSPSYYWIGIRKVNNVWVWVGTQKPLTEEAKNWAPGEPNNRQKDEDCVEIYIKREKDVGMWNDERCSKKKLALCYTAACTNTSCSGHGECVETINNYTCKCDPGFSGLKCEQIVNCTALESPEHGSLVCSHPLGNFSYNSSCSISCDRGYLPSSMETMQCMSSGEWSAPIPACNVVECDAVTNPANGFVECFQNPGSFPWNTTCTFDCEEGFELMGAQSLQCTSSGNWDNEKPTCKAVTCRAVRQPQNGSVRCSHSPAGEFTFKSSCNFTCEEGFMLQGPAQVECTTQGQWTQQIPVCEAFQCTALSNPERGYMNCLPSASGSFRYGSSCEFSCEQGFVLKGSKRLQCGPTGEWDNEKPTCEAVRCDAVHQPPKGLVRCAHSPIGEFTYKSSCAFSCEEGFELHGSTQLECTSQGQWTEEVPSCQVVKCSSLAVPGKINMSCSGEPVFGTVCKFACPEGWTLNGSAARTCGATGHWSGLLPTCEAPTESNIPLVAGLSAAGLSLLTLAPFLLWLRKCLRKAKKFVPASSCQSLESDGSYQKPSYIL
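Test system – human umbilical vein endothelial cells (HUVEC), E-selectin induction · Input – 3,000 HUVEC seeded per well · Buffer or medium – EGM-2, gelatin · Compound dosing – single-point compound dose · Detection – immunofluorescence imaging · Measure – percent E-selectin-positive cells · Controls – TNF-alpha high, DMSO low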
PglD inh: C. jejuni PglD acetyltransferase inhibitors, primary screen, biochemical, DTNB colorimetric, single point; UDP-N-acetylbacillosamine N-acetyltransferase PglD (Campylobacter jejuni); purified PglD enzyme, DTNB colorimetric CoA detection; inhibition, % at 12.5 µM; actives 0.098% (n = 360,000); AID 602405, 2012; in the data active = inhibition above about 16%, passing the limit was not always enough; inconclusive = no clear call, values can overlap the other calls
XiGFP reactiv: activators of inactive X chromosome reactivation, primary screen, imaging, XiGFP fibroblasts, GFP high-content imaging, set 2 | XiGFP mouse fibroblasts, % GFP-positive cells imaging, 3 d; cells co-treated with 5-aza-dC sensitizer; scaled so ellipticine positive control = 100% | activation, % at 7.58 µM | actives 0.055% (n = 360,000) | AID 743238, 2013;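 active = mean normalized replicate activation at least 10% and every replicate at or above 10%; inconclusive = only one of the two criteria met; inactive = mean below 10% and not all replicates reach 10%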
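Assay system – SV40-immortalized XiGFP fibroblast cells, line 68-5-11 · Buffer or medium – DMEM supplemented with 5-aza-dC as sensitizing agent · Dosing – one concentration, pinned · Benchmarks – positive control ellipticine, 6 µM final · Times – 3 days compound exposure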
DENV2 CPE rescue: inhibitors of DENV2 cytopathic effect, primary screen, cell-based, plate reader, single concentration | CPE inhibition, % at 9.99 µM | DENV2-infected cells, cytopathic effect rescue | actives 1.7% (n = 350,000); in the data active = CPE inhibition above about 20%, passing the limit was not always enough; inconclusive = no clear call, values can overlap the other calls; tested in BHK-21 cells
Large screens that a line does not name were inactive; ! = not active in a repeat. Rows were chosen to be rich in hits. Some 3.3% of all compounds tested hit in one or more screens of this group.

Cc1ccccc1NC(=S)Nn1cnnc1	none (no result: E-sel inducer)
COc1ccc(S(=O)(=O)Nc2cccc3c2O[C@@H](CN(C)C(=O)Nc2c(C)noc2C)[C@@H](C)CN([C@@H](C)CO)C3=O)cc1	DENV2 CPE rescue 26
O=C(c1ccncc1)c1ccc(NC(=O)c2cccs2)cc1	none
CCCNC(=O)Nc1ccc2c(c1)C(=O)N(C)C[C@H](OC)[C@H](C)CN(CCC)[C@@H](C)CO2	none (no result: FGF22 binding)
Cc1cc(C)c(C#N)c(SCC(=O)N2CCN(Cc3ccccc3)CC2)n1	C2C12 statin 140 (no result: FGF22 binding, E-sel inducer, XiGFP reactiv, DENV2 CPE rescue)
CCCCN(C)CCNS(=O)(=O)c1ccc2c(c1)n(C)c(=O)c(=O)n2C	E-sel inducer 164
O=C(c1ccccc1)N1CC[C@H]2[C@H](CO)Nc3ccc(C#Cc4cccc(F)c4)cc3[C@H]21	DENV2 CPE rescue 64
CC(CNC(=O)Cn1ccc(NC(=O)OCc2ccccc2)nc1=O)c1ccccc1 (stereo not given)	DENV2 CPE rescue 36
CCCOc1ccc(C(O)(CCN2CCCCC2)c2ccccc2OC)cc1 (stereo not given)	C2C12 statin 87.0
Cc1cc(/C=C2/NC(=O)NC2=O)c(C)n1-c1ccc(N2CCOCC2)cc1	FGF22 binding 43 (no result: E-sel inducer)
O=C(C[C@H]1CC[C@H]2[C@@H](COC[C@@H](O)CN2C(=O)c2ccncc2)O1)NCc1ccc(-c2ccccc2)cc1	none (no result: FGF22 binding)
Cc1ccc2c(c1)c1c(n2CC(O)CN2CCCCCC2)CCCC1 (stereo not given)	none
Cc1cc(C)nc(NC(N)=NC(C)c2ccccc2)n1 (stereo not given)	E-sel inducer 185.3 (no result: C2C12 statin, PglD inh)
CN1CCN(C(=O)C[C@@H]2C[C@@H]3c4cc(NC(=O)C5CCC5)ccc4O[C@@H]3[C@@H](CO)O2)CC1	none
CC(C)NC(=O)Nc1ccc2c(c1)C(=O)N([C@@H](C)CO)C[C@H](C)[C@@H](CN(C)S(=O)(=O)c1cn(C)cn1)OCCCC[C@@H](C)O2	none (no result: C2C12 statin, E-sel inducer)
C[C@H]1CN([C@@H](C)CO)C(=O)c2cc(NS(=O)(=O)c3ccc(F)cc3)ccc2O[C@H]1CN(C)CC1CCCCC1	none
CC(C)CC#Cc1ccc2c(c1)O[C@@H](CN(C)CC1CCOCC1)[C@H](C)CN([C@H](C)CO)S2(=O)=O	none
CCN(CC)Cc1c(O)ccc2c1O/C(=C\C=C\c1ccccc1)C2=O	C2C12 statin 106
C[C@@H]1CN([C@@H](C)CO)C(=O)c2cc(NS(=O)(=O)c3cccs3)ccc2O[C@@H]1CN(C)C(=O)Nc1ccc2c(c1)OCO2	E-sel inducer 36
COc1ccc(CN2CC3(C2)[C@H](c2ccccc2)[C@@H](CO)N3CC2CCCC2)cc1	none (no result: C2C12 statin, FGF22 binding, E-sel inducer, PglD inh, DENV2 CPE rescue)
C[C@H](CO)N1C[C@H](C)[C@H](CN(C)S(=O)(=O)c2ccccc2)Oc2ccc(NC(=O)Nc3ccc(C(F)(F)F)cc3)cc2C1=O	none (no result: PglD inh)
Cc1ccc(S(=O)(=O)N(C)C[C@H]2Oc3ccc(NC(=O)Cc4ccccc4)cc3CC(=O)N([C@@H](C)CO)C[C@@H]2C)cc1	C2C12 statin 85
COc1cc2sc(-c3ccccc3OC)c(-c3ccc(O)cc3)c2cc1OC	none
CC(C)C(NC(=O)OCc1ccccc1)C(=O)OCC(=O)NCc1ccco1 (stereo not given)	none (no result: FGF22 binding, E-sel inducer, XiGFP reactiv, DENV2 CPE rescue)
CC(C)(C)c1ccc(NC(=O)c2ccccc2)c([N+](=O)[O-])c1	FGF22 binding 44.2 (no result: E-sel inducer)
CC(C)=CC(=O)Nc1ccc(OCc2ccccc2)cc1	FGF22 binding 74 (no result: E-sel inducer, PglD inh, DENV2 CPE rescue)
COc1ccc2c3c(n(C)c2c1)[C@@H](CO)N(C(=O)CN(C)C)CC31CN(C(=O)NC(C)C)C1	none (no result: C2C12 statin, PglD inh)
CC(=O)c1ccc(NC(=O)CSc2nc(C)cc(C)c2C(N)=O)cc1	FGF22 binding 42.9 (no result: E-sel inducer)
N#C[C@H]1[C@@H](c2ccc(C#Cc3ccccc3F)cc2)[C@@H](CO)N1C(=O)C1CCCC1	DENV2 CPE rescue 33 (no result: C2C12 statin, FGF22 binding, PglD inh)
COCC(=O)N1[C@@H](CO)[C@@H](c2ccc(-c3cccc(OC)c3)cc2)C12CN(C(C)=O)C2	none (no result: C2C12 statin, PglD inh)
COC(CN(C)C(=O)c1ccc(CS(=O)(=O)c2ccccc2C)o1)OC	E-sel inducer 48.8
COc1cccc(C(=O)Nc2ccccc2C(=O)N2CCCC2)c1	C2C12 statin 100 (no result: FGF22 binding, E-sel inducer, XiGFP reactiv, DENV2 CPE rescue)
Cc1ccc(CC2CC(=O)N(CCc3ccc4c(c3)OCO4)C2=O)cc1 (stereo not given)	C2C12 statin 147 (no result: FGF22 binding, E-sel inducer, XiGFP reactiv, DENV2 CPE rescue)
C[C@H]1CCCCO[C@@H](CN(C)C(=O)C2CCCCC2)[C@@H](C)CN([C@@H](C)CO)C(=O)c2cc(N(C)C)ccc2O1	none (no result: FGF22 binding, PglD inh, DENV2 CPE rescue)
COc1ccc2c3c([nH]c2c1)[C@@H](CO)N(C(=O)c1ccccc1)CC31CN(C(=O)Nc2cccc(F)c2)C1	none (no result: C2C12 statin, PglD inh)
O=S(=O)(NCc1c(Cl)cccc1Oc1ccccc1)c1ccccc1	DENV2 CPE rescue 31.7
Cc1noc(C)c1NC(=O)N(C)C[C@H]1Oc2ccc(NS(=O)(=O)c3cccs3)cc2C(=O)N([C@@H](C)CO)C[C@@H]1C	DENV2 CPE rescue 38
COc1ccc(S(=O)(=O)N2CCCCCC2)cc1NC(=O)Cc1cccc(C(F)(F)F)c1	DENV2 CPE rescue 111 (no result: E-sel inducer)
CNC(=O)c1cccn1-c1ccsc1C(=O)OC	none (no result: FGF22 binding, E-sel inducer, XiGFP reactiv, DENV2 CPE rescue)
CN(C)CCCNC(=O)C[C@@H]1CC[C@@H]2[C@@H](COc3ccc(NC(=O)c4ccccc4F)cc3C(=O)N2C)O1	none
Cc1cc(C)n2cc(CSc3ncn[nH]3)nc2n1	FGF22 binding 43.2 (no result: E-sel inducer)
CO[C@H]1CN(C)C(=O)c2cc(NC(C)=O)ccc2OC[C@@H](C)NC[C@@H]1C	PglD inh 19
OC(Cc1ccccc1Br)c1ncc(-c2ccc(Cl)cc2)[nH]1 (stereo not given)	FGF22 binding 2.7, E-sel inducer 159
C/C=C/c1ccc(C2[C@@H]3CN(C(=O)Nc4ccc(C(F)(F)F)cc4)C[C@H]2N3)cc1 (stereo not given in full)	DENV2 CPE rescue 41! (no result: C2C12 statin, PglD inh)
COCCNC(=O)[C@@H]1[C@@H](CO)[C@@H]2Cn3c(ccc(-c4ccc(OC)cc4)c3=O)[C@H]1N2C(=O)NC(C)C	none
